What was measured:
[1] = biological target: Trypanothione reductase (Trypanosoma cruzi) (UniProt P28593); assay: Natural log of the value in (uM) of inhibition constant was tested against Trypanothione Reductase
[2] = biological target: Trypanothione reductase (Trypanosoma cruzi) (UniProt P28593); assay: Percent Inhibition of trypanothione reductase activity at 28.5 uM concentration
How it was run: (§1)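 TR-catalysed reduction of trypanothione disulfide; the reaction rate was measured without inhibitor (r0) and with inhibitor (rinh). Percent inhibition = (r0 − rinh)/r0 × 100. Measured percentages carry an error of about 10%.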

[3] = biological target: Trypanothione reductase (Trypanosoma cruzi) (UniProt P28593); assay: Percent Inhibition of trypanothione reductase activity at 5.7 uM concentration; how it was run: as §1
[4] = biological target: Trypanothione reductase (Trypanosoma cruzi) (UniProt P28593); assay: Percent Inhibition of trypanothione reductase activity at 57 uM concentration; how it was run: as §1

Trypanothione reductase (Trypanosoma cruzi), sequence (P28593 whole entry, looked up): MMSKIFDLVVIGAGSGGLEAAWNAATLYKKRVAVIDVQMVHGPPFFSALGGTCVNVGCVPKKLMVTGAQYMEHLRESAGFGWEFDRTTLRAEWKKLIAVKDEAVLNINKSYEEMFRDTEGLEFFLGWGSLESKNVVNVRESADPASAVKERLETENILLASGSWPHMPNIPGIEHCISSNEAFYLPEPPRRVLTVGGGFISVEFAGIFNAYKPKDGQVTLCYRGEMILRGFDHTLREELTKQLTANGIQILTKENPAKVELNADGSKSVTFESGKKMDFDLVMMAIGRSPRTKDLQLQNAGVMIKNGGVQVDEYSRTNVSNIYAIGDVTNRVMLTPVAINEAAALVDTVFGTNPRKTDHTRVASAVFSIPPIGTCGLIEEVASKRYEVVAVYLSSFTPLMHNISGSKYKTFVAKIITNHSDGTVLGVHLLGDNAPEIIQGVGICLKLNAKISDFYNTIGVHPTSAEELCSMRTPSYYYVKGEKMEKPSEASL

Structure (SMILES)	Natural log of inhibition constant (Ki in uM) [1]	inhibition [2]	inhibition [3]	inhibition [4]
CN1CCN(CCCNc2cc(Cl)ccc2Sc2ccc(Cl)cc2)CC1	4.04			
CN1CCN(CCNc2cc(Cl)ccc2Sc2ccccc2)CC1	3.68			
CCC(C)(C)c1ccc(OCCCCN)c(C(C)(C)CC)c1		0%	0%	0%
Clc1ccc(Sc2ccccc2NCCN2CCCC2)cc1	5.08			
Clc1ccc(Sc2ccccc2)c(NCCCN2CCCC2)c1	3.78			
CN(C)c1ccc(C(c2ccc(N(C)C)cc2)c2ccc(N(C)C)cc2)cc1	1.6			
Clc1ccc(Sc2ccc(Cl)cc2NCCCN2CCCCC2)cc1	4.09			
Clc1ccc(C(c2ccccc2)N2CCNCC2)cc1 (stereo not drawn)		30%	0%	40%
CCN(CC)CCNc1cc(Cl)ccc1Sc1ccccc1	6.21			
CN(C)CCCC(CN)(c1ccccc1)c1ccccc1		9%	0%	36%
NCCC1CCN(Cc2ccccc2)CC1		0%	0%	0%
CN1CCN(CCCNc2cc(Cl)ccc2Sc2cc(Cl)ccc2Cl)CC1	3.4			
COc1ccc(/C=C/C(=O)N2CCCN(CCCCN)C2)cc1	5.01			
CN(C)CCNc1cc(Cl)ccc1Sc1ccc(Cl)cc1	3.91			
COc1ccc(/C=C/C(=O)NCCCNCCCCN)cc1	5.6			
C[C@@H]1CN(CCCn2c3ccccc3c3ccccc32)C[C@H](C)N1		15%	10%	23%
COc1ccc(CCC(=O)NCCCNCCCCN)cc1	5.82			
Clc1ccc(Sc2ccc(Cl)cc2NCCCN2CCCC2)cc1	4.06			
CN(C)CCNc1ccccc1Sc1ccc(Cl)cc1	4.38			
Cc1cc(-c2ccccc2)nnc1NCCN1CCOCC1		16%	18%	12%
Cc1ccc(Sc2ccc(F)cc2)c(NCCCN2CCN(C)CC2)c1	5.35			
Cc1ccc(Sc2ccccc2NCCCN2CCN(C)CC2)cc1	4.17			
CN1CCN(CCNc2cc(Cl)ccc2Sc2ccc(Cl)cc2)CC1	3.85			
NCCc1ccc(Oc2ccccc2)cc1		0%	0%	0%
NCCCNCCCCNCCCNC(=O)CCc1ccc(O)c(O)c1	4.44			
Cc1ccc(Sc2ccc(C)cc2NCCCN2CCN(C)CC2)cc1	4.38			

Structure (SMILES)	Natural log of inhibition constant (Ki in uM) [1]	inhibition [2]	inhibition [3]	inhibition [4]
NCc1ccccc1Sc1ccccc1CO		0%	0%	31%
CNCCC=C1c2ccccc2CCc2ccccc21		0%	0%	25%
NCCN(CCN)CCCNc1cc(Cl)ccc1Sc1ccccc1	1.5			
Clc1ccc(Sc2ccccc2)c(NCCN2CCCC2)c1	4.34			
Fc1ccc(C(CCCN2CCNCC2)c2ccc(F)cc2)cc1		9%	0%	18%
CN1CCN(CCCCNc2ccccc2Sc2cccc(NCCCCCNc3cccc(Sc4ccccc4NCCCCN4CCN(C)CC4)c3)c2)CC1	1			
CN1CCN(CCNc2ccccc2Sc2ccc(Cl)cc2)CC1	4.38			
c1ccc(Sc2ccccc2NCCCN2CCCC2)cc1	4.73			
Clc1ccc(Sc2ccccc2)c(NCCCN2CCCCC2)c1	3.95			
NCCCCNCCCNC(=O)CCc1ccc(O)c(O)c1	4.68			
CN1CCN(CCCNc2cc(Cl)ccc2Sc2ccccc2)CC1	3.3			
CN(C)CCNc1cc(Cl)ccc1Sc1ccccc1	4.38			
COc1ccc(/C=C/C(=O)NCCCCN2CCCN(C(=O)/C=C/c3ccc(OC)cc3)C2)cc1	5.01			
Clc1ccc(Sc2ccc(Cl)cc2NCCN2CCCCC2)cc1	6.9			
CC(=O)c1ccc(Sc2ccc(Cl)cc2NCCCN2CCN(C)CC2)cc1	2.94			
NCCNCCCNc1cc(Cl)ccc1Sc1ccccc1	3			
Cc1cccc(C)c1OCC(O)CN1CCNCC1 (stereo not drawn)		0%	0%	7%
NCCCNCCCNC1=C(c2c[nH]c3ccccc23)C(=O)NC1=O	0.91			
O=C(/C=C/c1ccc(O)c(O)c1)NCCCNCCCCNCCCNC(=O)/C=C/c1ccc(O)c(O)c1	2.77			
CCN(CC)CCCNc1cc(Cl)ccc1Sc1ccccc1	3.74			
COc1cc(CC2NCCc3c2[nH]c2ccccc32)ccc1O (stereo not drawn)		13%	0%	27%
O=C(CCc1ccc(O)c(O)c1)NCCCCNCCCNC(=O)CCc1ccc(O)c(O)c1	2.01			
Cc1ccc(Sc2ccc(Cl)cc2NCCCN2CCN(C)CC2)cc1	3.33			
Clc1ccc(Sc2ccccc2)c(NCCN2CCCCC2)c1	6.55			
CN1CCN(CCCNc2cc(Cl)ccc2Sc2ccc(F)cc2)CC1	4.74			
N#Cc1ccc(C2NCCc3c2[nH]c2ccccc32)cc1 (stereo not drawn)		0%	0%	0%
